Reference: ChEMBL document CHEMBL1122108, “(+/-)-2-Depentylperhydrohistrionicotoxin: a new probe for a regulatory site on the nicotinic acetylcholine receptor-channel” (1982)

What was measured:
[1] = Percent block of sciatic nerve sartorius muscle twitch of frog 30 min after direct stimulation and exposure to 50 uM toxin for 60 min; type: functional, Muscle tissue
Method in brief: (§1)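 Frog sartorius nerve-muscle in oxygenated physiological solution (100% O2, pH 6.9-7.1). Indirect: nerve stimulated with supramaximal 0.05-0.1 ms pulses via Ag-AgCl salt-bridge electrode. Direct: supramaximal 1.0-2.0 ms rectangular pulses at 0.05 Hz through bipolar platinum electrode around mid-muscle. Compounds at 50 µM, diluted in physiological solution just before use, applied 60 min. Twitch tension recorded; means ± SD from at least three muscles.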

[2] = Percent block of sciatic nerve sartorius muscle twitch of frog 60 min after direct stimulation and exposure to 50 uM toxin for 60 min; type: functional, Muscle tissue; method in brief: as §1
[3] = Percent block of sciatic nerve sartorius muscle twitch of frog 60 min after indirect stimulation and exposure to 50 uM toxin for 60 min; type: functional, Muscle tissue; method in brief: as §1
[4] = Percent block of sciatic nerve sartorius muscle twitch of frog 30 min after indirect stimulation and exposure to 50 uM toxin for 60 min; type: functional, Muscle tissue; method in brief: as §1
[5] = Percent maximum potentiation of the sciatic nerve sartorius muscle twitch after direct stimulation and exposure to 50 uM toxin for 60 min; type: functional, frog, Muscle tissue; method in brief: as §1
[6] = Percent maximum potentiation of the sciatic nerve sartorius muscle twitch after indirect stimulation and exposure to 50 uM toxin for 60 min; type: functional, frog, Muscle tissue; method in brief: as §1

SMILES | Block [1] | Block [2] | Block [3] | Block [4] | Activity [5] | Activity [6]
CCCC[C@@H]1[C@@H](OC(C)=O)CCCC12CCCC[N+]2(C)C.[I-] (some centres undefined) | 34% | 47% | 91% | 85% |  | 
CCCCC1C(OC(=O)OC)CCCC12CCCCN2C(=O)OC (centres undefined) | 0% | 0% | 0% | 0% |  | 
CCCC[C@@H]1[C@H](O)CCCC12CCCCN2 (some centres undefined) | 19% | 30% | 61% | 55% |  | 
CCCCC1C(O)CCCC12CCCCN2 (centres undefined) | 52% | 52% | 100% | 96% |  | 
CCCC[C@@H]1[C@@H](O)CCCC12CCCC[N+]2(C)C.[I-] (some centres undefined) | 29% | 43% | 49% | 39% |  | 
CCCC[C@@H]1[C@H](O)CCCC12CCCCN2C (some centres undefined) | 5% | 5% | 65% | 62% |  | 
CCCCC1C(OC(C)=O)CCCC12CCCCN2C (centres undefined) | 22% | 25% | 94% | 88% |  | 
CCCCC1C(OC(=O)OC)CCCC12CCCCN2 (centres undefined) | 14% | 25% | 82% | 67% |  | 
CCCC[C@@H]1C(=O)CCCC12CCCCN2C (some centres undefined) | 26% | 33% | 56% | 49% |  | 
CCCCC1C(O)CCCC12CCCCN2C(C)=O (centres undefined) | 20% | 24% | 26% | 10% | 103% | 116%
CCCCC1C(O)CCCC12CCCCN2C (centres undefined) | 24% | 30% | 92% | 78% |  | 
CCCC[C@@H]1C(=O)CCCC12CCCCN2 (some centres undefined) | 8% | 25% | 58% | 46% |  | 
CCCCC1C(OC(C)=O)CCCC12CCCCN2C(C)=O (centres undefined) | 0% | 0% | 0% | 0% | 118% | 125%
CCCC[C@@H]1[C@H](O)CCCC12CCCC[N+]2(C)C.[I-] (some centres undefined) | 48% | 49% | 83% | 74% |  | 
CCCCC1C2CCCC13CCCCN3C(=O)O2 (centres undefined) | 22% | 31% | 66% | 35% |  | 
CCCC[C@@H]1C(=O)CCCC12CCCCN2C(C)=O (some centres undefined) | 0% | 6% | 20% | 7% | 102% | 117%
CCCCCC1CCC[C@]2(CCC[C@H](O)C2CCCC)N1 (some centres undefined) | 47% | 45% | 100% | 100% |  | 
